From ChEMBL document CHEMBL3392986, “Hydroxamic acids block replication of hepatitis C virus” (J Med Chem, 2015)
Calls of active or inactive are those of the source. The rule behind the calls is not given here.

How the values were obtained:
[1] = Cytotoxicity against human HuH7 cells assessed as inhibition of cell viability after 3 days by CellTiter 96 assay
Hepatitis C virus [2] = experiment: Antiviral activity against HCV genotype 1b infected in human Huh7 cells after 3 days by luciferase reporter gene assay; assay type: functional, cell-based, Hepacivirus hominis; settings: Huh-7, 72 h
Hepatitis C virus [3] = experiment: Antiviral activity against HCV genotype 1b infected in human Huh7 cells assessed as reduction in viral RNA level at 0.5 uM after 3 days by RT-qPCR; assay type: functional, Hepacivirus hominis, Huh-7; design: scale not given: the % may be the effect or the level left; settings: in the assay text read “2 uM” for “0.5 uM”
How it was run: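 Replicon-bearing Huh7 cells, 6 X 10^3 per well, exposed to compound in DMSO or DMSO alone for three days at 37 °C/5% CO2. Replicon RNA quantified by TaqMan Cells-to-CT RT-qPCR with NS5B primers/probe, using GAPDH in parallel wells as reference. Level relative to DMSO-treated cells calculated as 2-∆∆CT. Triplicate wells.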

[4] = target: Histone deacetylase 2 (Homo sapiens) (UniProt Q92769); experiment: Inhibition of full length C-terminal His-tagged human HDAC2 expressed in baculovirus expression system assessed as inhibition of fluorophore 7-amino-4-methylcoumarin release by fluorescence assay
[5] = target: Histone deacetylase 3 (Homo sapiens) (UniProt O15379); experiment: Inhibition of full length C-terminal His-tagged human HDAC3 expressed in baculovirus expression system assessed as inhibition of fluorophore 7-amino-4-methylcoumarin release by fluorescence assay
[6] = target: Histone deacetylase 5 (Homo sapiens) (UniProt Q9UQL6); experiment: Inhibition of full length N-terminal GST-tagged human HDAC5 expressed in baculovirus expression system assessed as inhibition of fluorophore 7-amino-4-methylcoumarin release by fluorescence assay
[7] = target: T1, Histone deacetylase 7 (Homo sapiens) (UniProt Q8WUI4); experiment: Inhibition of full length N-terminal GST-tagged human HDAC7 (amino acids 518 to end) expressed in baculovirus expression system assessed as inhibition of fluorophore 7-amino-4-methylcoumarin release by fluorescence assay
T1 sequence (whole entry): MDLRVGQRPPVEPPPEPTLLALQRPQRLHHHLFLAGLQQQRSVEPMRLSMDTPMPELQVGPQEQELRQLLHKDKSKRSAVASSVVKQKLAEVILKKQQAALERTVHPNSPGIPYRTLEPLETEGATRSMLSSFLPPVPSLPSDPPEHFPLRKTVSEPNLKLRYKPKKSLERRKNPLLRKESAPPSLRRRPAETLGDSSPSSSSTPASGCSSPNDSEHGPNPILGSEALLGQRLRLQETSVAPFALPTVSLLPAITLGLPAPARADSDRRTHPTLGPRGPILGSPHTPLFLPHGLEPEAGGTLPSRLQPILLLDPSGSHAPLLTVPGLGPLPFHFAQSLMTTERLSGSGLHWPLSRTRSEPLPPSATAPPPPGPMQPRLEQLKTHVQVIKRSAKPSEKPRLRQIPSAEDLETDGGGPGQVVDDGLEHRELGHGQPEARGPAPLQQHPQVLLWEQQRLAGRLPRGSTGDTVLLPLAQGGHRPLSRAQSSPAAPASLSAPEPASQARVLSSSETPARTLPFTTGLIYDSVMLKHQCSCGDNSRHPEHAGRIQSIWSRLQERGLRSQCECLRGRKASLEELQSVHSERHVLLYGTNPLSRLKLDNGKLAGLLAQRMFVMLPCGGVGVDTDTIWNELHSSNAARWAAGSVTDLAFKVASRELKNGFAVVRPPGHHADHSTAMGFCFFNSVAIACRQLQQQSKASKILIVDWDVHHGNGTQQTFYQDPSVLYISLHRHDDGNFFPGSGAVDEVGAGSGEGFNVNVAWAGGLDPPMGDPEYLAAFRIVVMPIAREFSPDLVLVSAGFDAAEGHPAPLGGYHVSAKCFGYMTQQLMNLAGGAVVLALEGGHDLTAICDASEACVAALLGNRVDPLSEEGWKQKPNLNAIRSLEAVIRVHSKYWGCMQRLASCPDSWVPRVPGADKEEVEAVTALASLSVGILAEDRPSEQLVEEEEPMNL

[8] = target: T2, Polyamine deacetylase HDAC10 (Homo sapiens) (UniProt Q969S8); experiment: Inhibition of full length N-terminal GST-tagged human HDAC10 (amino acids 1 to 631 ) expressed in baculovirus expression system assessed as inhibition of fluorophore 7-amino-4-methylcoumarin release by fluorescence assay
T2 sequence (whole entry): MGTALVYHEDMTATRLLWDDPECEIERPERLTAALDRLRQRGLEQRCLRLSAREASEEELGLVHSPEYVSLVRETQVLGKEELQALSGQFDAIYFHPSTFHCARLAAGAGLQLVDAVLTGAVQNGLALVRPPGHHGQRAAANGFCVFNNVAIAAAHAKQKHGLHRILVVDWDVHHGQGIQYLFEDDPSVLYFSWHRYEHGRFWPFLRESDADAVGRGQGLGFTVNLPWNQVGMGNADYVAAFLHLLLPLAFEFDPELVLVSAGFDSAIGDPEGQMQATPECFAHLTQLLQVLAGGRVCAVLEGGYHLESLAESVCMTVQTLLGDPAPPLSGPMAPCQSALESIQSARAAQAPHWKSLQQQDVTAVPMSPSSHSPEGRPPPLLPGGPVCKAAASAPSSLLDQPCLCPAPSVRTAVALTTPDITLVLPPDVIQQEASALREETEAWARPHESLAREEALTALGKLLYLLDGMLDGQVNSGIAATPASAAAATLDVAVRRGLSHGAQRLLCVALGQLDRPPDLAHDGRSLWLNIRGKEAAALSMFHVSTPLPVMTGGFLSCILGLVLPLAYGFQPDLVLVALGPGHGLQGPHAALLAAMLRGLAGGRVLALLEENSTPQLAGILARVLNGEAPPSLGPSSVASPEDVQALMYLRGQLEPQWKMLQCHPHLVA

[9] = target: Macrophage metalloelastase (Homo sapiens) (UniProt P39900); experiment: Inhibition of human recombinant MMP12 catalytic domain (99 to 271 aa) expressed in Escherichia coli
[10] = target: Disintegrin and metalloproteinase domain-containing protein 17 (Homo sapiens) (UniProt P78536); experiment: Inhibition of human recombinant TACE catalytic domain (215 to 671 aa) expressed in Escherichia coli
[11] = target: Hepatitis C virus serine protease, NS3/NS4A (Hepatitis C virus) (UniProt D2K2A8+A3EZI9); experiment: Inhibition of HCV NS3/4A protease; settings: Hepacivirus hominis
Hepacivirus hominis = experiment: Inhibition of HCV NS5B RNA dependent RNA polymerase

Disintegrin and metalloproteinase domain-containing protein 17 (Homo sapiens), sequence (P78536 whole entry, the tested form may be a part): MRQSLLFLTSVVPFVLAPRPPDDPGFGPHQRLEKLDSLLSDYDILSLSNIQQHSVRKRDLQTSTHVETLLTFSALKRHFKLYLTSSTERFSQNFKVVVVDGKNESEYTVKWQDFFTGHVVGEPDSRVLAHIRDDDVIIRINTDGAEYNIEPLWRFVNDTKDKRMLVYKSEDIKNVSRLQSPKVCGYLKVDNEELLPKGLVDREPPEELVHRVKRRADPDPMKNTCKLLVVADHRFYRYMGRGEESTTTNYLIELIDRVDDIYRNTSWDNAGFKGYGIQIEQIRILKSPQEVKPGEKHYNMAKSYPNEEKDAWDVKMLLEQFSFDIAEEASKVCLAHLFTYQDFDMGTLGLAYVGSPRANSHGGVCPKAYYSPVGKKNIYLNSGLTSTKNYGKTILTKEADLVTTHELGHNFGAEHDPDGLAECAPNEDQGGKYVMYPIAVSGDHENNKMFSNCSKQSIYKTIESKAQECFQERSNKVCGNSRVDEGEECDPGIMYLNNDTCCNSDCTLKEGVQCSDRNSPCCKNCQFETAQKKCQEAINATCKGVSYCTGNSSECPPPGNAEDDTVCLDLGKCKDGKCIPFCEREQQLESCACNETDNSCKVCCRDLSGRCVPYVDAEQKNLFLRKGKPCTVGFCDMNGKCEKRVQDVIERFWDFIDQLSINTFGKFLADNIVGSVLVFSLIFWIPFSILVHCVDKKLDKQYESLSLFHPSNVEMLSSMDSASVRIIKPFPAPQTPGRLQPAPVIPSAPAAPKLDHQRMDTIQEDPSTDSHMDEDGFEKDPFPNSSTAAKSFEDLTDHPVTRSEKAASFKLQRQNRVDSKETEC
Histone deacetylase 3 (Homo sapiens), sequence (O15379 whole entry): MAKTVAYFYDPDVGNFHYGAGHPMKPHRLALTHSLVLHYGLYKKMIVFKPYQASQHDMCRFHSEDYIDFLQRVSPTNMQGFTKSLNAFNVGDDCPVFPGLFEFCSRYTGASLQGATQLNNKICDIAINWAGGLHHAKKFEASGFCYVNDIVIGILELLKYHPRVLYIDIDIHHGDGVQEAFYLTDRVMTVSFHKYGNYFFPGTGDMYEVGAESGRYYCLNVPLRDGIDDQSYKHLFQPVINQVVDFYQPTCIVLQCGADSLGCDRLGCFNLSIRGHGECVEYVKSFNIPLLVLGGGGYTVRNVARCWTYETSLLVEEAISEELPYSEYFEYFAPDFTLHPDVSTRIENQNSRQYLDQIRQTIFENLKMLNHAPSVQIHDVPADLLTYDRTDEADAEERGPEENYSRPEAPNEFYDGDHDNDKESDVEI
Histone deacetylase 2 (Homo sapiens), sequence (Q92769 whole entry): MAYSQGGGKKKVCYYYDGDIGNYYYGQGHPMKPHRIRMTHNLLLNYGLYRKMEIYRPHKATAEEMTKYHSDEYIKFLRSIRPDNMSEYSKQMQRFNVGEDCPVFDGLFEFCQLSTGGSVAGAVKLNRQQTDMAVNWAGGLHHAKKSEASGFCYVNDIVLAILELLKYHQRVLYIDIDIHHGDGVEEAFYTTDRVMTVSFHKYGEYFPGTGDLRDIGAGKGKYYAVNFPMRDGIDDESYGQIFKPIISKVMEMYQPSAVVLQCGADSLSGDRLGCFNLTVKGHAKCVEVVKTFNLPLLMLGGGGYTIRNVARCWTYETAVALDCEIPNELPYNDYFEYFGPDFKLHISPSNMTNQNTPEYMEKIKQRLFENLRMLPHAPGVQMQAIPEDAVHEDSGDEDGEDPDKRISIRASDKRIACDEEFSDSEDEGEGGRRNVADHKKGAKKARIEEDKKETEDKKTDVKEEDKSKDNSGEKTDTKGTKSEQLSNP
Histone deacetylase 5 (Homo sapiens), sequence (Q9UQL6 whole entry, the tested form may be a part): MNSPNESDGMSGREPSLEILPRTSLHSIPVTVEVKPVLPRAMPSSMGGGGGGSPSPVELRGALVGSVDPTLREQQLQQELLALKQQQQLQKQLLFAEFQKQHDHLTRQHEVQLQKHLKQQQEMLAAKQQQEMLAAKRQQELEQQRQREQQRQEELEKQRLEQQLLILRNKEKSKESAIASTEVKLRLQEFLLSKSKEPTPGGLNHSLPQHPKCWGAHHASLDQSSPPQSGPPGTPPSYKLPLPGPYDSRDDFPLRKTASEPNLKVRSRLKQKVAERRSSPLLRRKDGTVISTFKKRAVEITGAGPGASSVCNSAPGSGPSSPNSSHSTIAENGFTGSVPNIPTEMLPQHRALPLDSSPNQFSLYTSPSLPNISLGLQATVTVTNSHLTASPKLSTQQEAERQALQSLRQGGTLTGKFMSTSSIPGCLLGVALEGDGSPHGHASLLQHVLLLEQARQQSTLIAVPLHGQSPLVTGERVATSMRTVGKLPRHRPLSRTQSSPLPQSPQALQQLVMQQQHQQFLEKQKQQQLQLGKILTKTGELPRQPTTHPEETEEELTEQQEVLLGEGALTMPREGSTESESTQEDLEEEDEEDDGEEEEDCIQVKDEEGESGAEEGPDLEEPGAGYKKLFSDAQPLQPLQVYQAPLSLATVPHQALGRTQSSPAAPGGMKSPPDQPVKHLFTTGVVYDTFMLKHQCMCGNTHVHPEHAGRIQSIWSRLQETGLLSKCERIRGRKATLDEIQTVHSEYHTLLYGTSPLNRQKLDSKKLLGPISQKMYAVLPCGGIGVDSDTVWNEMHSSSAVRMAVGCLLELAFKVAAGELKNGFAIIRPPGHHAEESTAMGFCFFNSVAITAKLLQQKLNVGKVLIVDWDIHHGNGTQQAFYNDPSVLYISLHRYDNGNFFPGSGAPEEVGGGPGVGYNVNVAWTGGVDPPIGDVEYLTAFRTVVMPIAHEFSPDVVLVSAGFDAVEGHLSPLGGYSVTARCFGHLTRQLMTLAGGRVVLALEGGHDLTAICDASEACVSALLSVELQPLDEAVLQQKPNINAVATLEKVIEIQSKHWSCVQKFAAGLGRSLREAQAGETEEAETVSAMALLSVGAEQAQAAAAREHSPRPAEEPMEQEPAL
Macrophage metalloelastase (Homo sapiens), sequence (P39900 106-470 limits assumed): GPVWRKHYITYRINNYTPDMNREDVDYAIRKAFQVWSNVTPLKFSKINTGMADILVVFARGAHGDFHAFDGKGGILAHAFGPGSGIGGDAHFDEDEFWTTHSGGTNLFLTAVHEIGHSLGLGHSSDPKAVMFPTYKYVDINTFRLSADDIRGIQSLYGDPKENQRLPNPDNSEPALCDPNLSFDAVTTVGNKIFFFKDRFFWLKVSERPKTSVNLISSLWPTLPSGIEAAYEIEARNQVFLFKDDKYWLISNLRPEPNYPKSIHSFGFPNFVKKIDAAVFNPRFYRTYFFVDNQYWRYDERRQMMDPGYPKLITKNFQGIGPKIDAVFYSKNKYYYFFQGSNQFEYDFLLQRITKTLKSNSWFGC

EC50 (Hepatitis C virus [2]): 0.61 µM
inhibition [4]: inactive
inhibition [5]: inactive
inhibition [6]: inactive
inhibition [7]: inactive
inhibition [8]: inactive
inhibition [9]: Active
inhibition [10]: inactive
inhibition [11]: inactive
inhibition (Hepacivirus hominis): inactive
Compound: O=C(NO)c1sc2ccccc2c1S(=O)(=O)c1ccccc1
CC50 at 72 h [1]: 57 µM
Activity (Hepatitis C virus [3]): 75%
